Test results published in paper PMC12461553 (RSC Advances, 2025).

Experiments:
BEAS-2B lung cells = assay: SRB cytotoxicity assay, BEAS-2B normal cells; type: cell-based; conditions: Homo sapiens, read-out: IC50 value, BEAS-2B lung cells
Outline: (§1)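 Dose–response SRB assay: cells at 3000 per well were attached 24 h, then treated 48 h with test compound at 0.39–25 μM. They were TCA-fixed and stained with 0.057% SRB. Bound dye was dissolved in Tris base pH 10.5 and read at 510 nm. IC50 was fitted by non-linear regression.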

HEK-293 kidney cells = assay: SRB cytotoxicity assay, HEK-293 normal cells; type: cell-based; conditions: Homo sapiens, HEK293, read-out: IC50 value, HEK-293 kidney cells
Outline: as §1

MDA-MB-231 cells [1] = assay: SRB cytotoxicity assay, MDA-MB-231; type: cell-based, human
4T1 cells [2] = assay: Cell cycle analysis; type: cell-based, murine; conditions: 4T1, 6 μM
Outline: (§2)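 Cells were seeded at 1 × 10^5 per well and attached 24 h, then exposed to test compound for 24 h. Doxorubicin (0.5 μM) and untreated controls were run alongside. Cells were harvested, washed with PBS and stained with PI/RNase solution for DNA content. Flow cytometry gave G1, S and G2/M fractions from fluorescence intensity using predefined gates.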

MDA-MB-231 cells [3] = assay: 3D spheroid; type: cell-based, human; conditions: 8 days
Outline: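 Single-cell suspensions in 1.5% methylcellulose/DMEM with 20% FBS were seeded at 1 × 10^5 cells per well over a 1% agarose–DMEM base for non-adherent growth. Cells were treated with test compound (0.5, 1, 2 μM) or doxorubicin and incubated 8 days. Spheres (≥20 cells) were imaged by fluorescence microscopy and counted per microscopic field.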

4T1 cells [4] = assay: SRB cytotoxicity assay, 4T1; type: cell-based, murine
Outline: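 Single-dose screen: cells in DMEM/10% FBS at 37 °C, 5% CO2, seeded at 3000 per well, attached 24 h, then exposed to test compound at 25 μM final for 48 h. Fixed in cold 10% TCA, 1 h, 4 °C; stained 0.057% SRB, 30 min, dark, room temperature; rinsed with 1% acetic acid; dye solubilised in Tris base pH 10.5; absorbance 510 nm; percent cell death.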

MCF-7 cells [5] = assay: SRB cytotoxicity assay, MCF-7; type: cell-based, human
4T1 cells [6] = assay: Annexin V-FITC/PI apoptosis assay, 4T1; type: cell-based, murine
Outline: (§3)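 Cells were seeded at 1 × 10^5 per well and allowed to adhere 24 h, then treated 24 h with test compound (2, 4, 6 μM) alongside untreated controls. They were harvested, washed in PBS and stained with annexin V-FITC plus PI in binding buffer, 20 min, dark, room temperature. Flow cytometry gave percentages of viable, early apoptotic, late apoptotic and necrotic cells.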

MCF-7 cells [7] = assay: Annexin V-FITC/PI apoptosis assay, MCF-7; type: cell-based, human
Outline: as §3

MCF-7 cells [8] = assay: Cell cycle analysis; type: cell-based, human; conditions: MCF-7, 6 μM
Outline: as §2

[9] = system: BCL-2 and Survivin expression in MDA-MB-231 cells; assay: Gene expression analysis by RT-qPCR; type: cell-based, human
Outline: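 Cells were treated 48 h with varying test compound concentrations, then total RNA was extracted and checked spectrophotometrically. 2 μg RNA was reverse-transcribed to cDNA. BCL2 and Survivin transcripts were measured by RT-qPCR and quantified by the 2−ΔΔCt method against β2-microglobulin as reference gene.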

MDA-MB-231 cells [10] = assay: Cell cycle analysis; type: cell-based, human; conditions: MDA-MB-231, 4 μM
Outline: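 Cells were treated with test compound at 0.5, 1, 2 and 4 μM beside untreated controls. They were stained with propidium iodide and analysed by flow cytometry to give the percentages of cells in G1, S and G2/M phases.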

Cc1ccc(C(=O)c2c(-c3ccccc3)n(Cc3ccccc3)c(=O)c3c2c2ccccc2n3C)cc1 [9c, 2-Benzyl-9-methyl-4-(4-methylbenzoyl)-3-phenyl-2,9-dihydro-1H-pyrido[3,4-b]indol-1-one] gave an IC50 (BEAS-2B lung cells) of 7.18 ± 0.32 µM, an IC50 (HEK-293 kidney cells) of 7.96 ± 0.04 µM and a cytotoxicity at 25 µM (MDA-MB-231 cells [1]; Homo sapiens, MDA-MB-231, 48 h, read-out: Average cell death (%) MDA-MB-231) of 94.7 ± 1.1%. The IC50 (MDA-MB-231 cells [1]; Homo sapiens, MDA-MB-231, 48 h, read-out: IC50 value, MDA-MB-231) was 0.77 ± 0.03 µM, the “Selectivity for MDA-MB-231 breast cancer cells” value (MDA-MB-231 cells [1]; MDA-MB-231 over normal HEK-293 kidney and BEAS-2B lung cells) was ~10 fold and the G1 phase population (4T1 cells [2]) was 50.1%. The G2/M population (4T1 cells [2]) was 41.1%, the Number of spheres (MDA-MB-231 cells [3]; MDA-MB-231, 0.5, 1, and 2 μM) was “reduced the number of spheres in a dose-dependent manner” and the Sphere formation (MDA-MB-231 cells [3]; MDA-MB-231, methylcellulose) was “completely abrogated sphere formation”. The cytotoxicity at 25 µM (4T1 cells [4]; Mus musculus, 4T1, 48 h, read-out: Average cell death (%) 4T1) was 72.34 ± 0.04%, the IC50 (4T1 cells [4]; Mus musculus, 4T1, 48 h, read-out: IC50 value, 4T1) was 3.71 ± 0.39 µM and the “Average cell death (%) 4T1” value (4T1 cells [4]; at 25 μM, 48 h, SRB assay) was 72.34 ±4.04%. For the same compound, the cytotoxicity at 25 µM (MCF-7 cells [5]; Homo sapiens, MCF7, 48 h, read-out: Average cell death (%) MCF-7) was 75.14 ± 0.02%, the IC50 (MCF-7 cells [5]; Homo sapiens, MCF7, 48 h, read-out: IC50 value, MCF-7) was 4.34 ± 0.31 µM and the “Average cell death (%) MCF-7” value (MCF-7 cells [5]; at 25 μM, 48 h, SRB assay) was 75.14 ±4.02%. For the same compound, the Early apoptosis (4T1 cells [6]; 4T1, 2 μM) was 13.5%, the Total apoptosis (4T1 cells [6]; 4T1, 2 μM) was 16.5% and the Early apoptosis (4T1 cells [6]; 4T1, 4 μM) was 19.2%. It also gave a Total apoptosis (4T1 cells [6]; 4T1, 4 μM) of 23.5%, an Early apoptosis (4T1 cells [6]; 4T1, 6 μM) of 22% and a Total apoptosis (4T1 cells [6]; 4T1, 6 μM) of 27.2%. The Early apoptosis (MCF-7 cells [7]; MCF-7, 2 μM) was 7.2%, the “Total apoptotic population (early + late)” value (“Total apoptotic population” for short) (MCF-7 cells [7]; MCF-7, 2 μM) was 11.3% and the Early apoptosis (MCF-7 cells [7]; MCF-7, 4 μM) was 8.05%. For the same compound, the “Total apoptotic population” value (MCF-7 cells [7]; MCF-7, 4 μM) was 14.1%, the Early apoptosis (MCF-7 cells [7]; MCF-7, 6 μM) was 9.9% and the “Total apoptotic population” value (MCF-7 cells [7]; MCF-7, 6 μM) was 16.5%. The G1 phase population (MCF-7 cells [8]) was 85.6%, the “Expression of BCL-2” value [9] was “significantly downregulated” and the “Expression of Survivin” value [9] was “significantly downregulated”. The G1 phase population (MDA-MB-231 cells [10]) was 46.9% and the G2/M population (MDA-MB-231 cells [10]) was 41.9%.
